According to ChEMBL document CHEMBL3046951, “Volatile constituents from the leaves of Callicarpa japonica Thunb. and their antibacterial activities” (2004):

Columns and labels:
Assay type in all cases: functional
Vibrio parahaemolyticus [1] = test: Antimicrobial activity against Vibrio parahaemolyticus ATCC 33844 assessed as growth inhibition rate at 247 mg/l after 72 hr by spectrophotometry; conditions: ATCC 33844, 72 h, read-out: GI
Bacillus cereus [2] = test: Antimicrobial activity against Bacillus cereus ATCC 11778 assessed as growth inhibition rate at 247 mg/l after 72 hr by spectrophotometry; conditions: ATCC 11778, 72 h, read-out: GI
How it was run: (§1)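 Pure volatile compounds (purity >95%; one at 90%) were tested against B. cereus ATCC 11778. The strain was grown at 30 °C in nutrient broth for 24 h, then subcultured for 18 h. Optical density was read in a Bioscreen C every 24 h for 72 h, with 10% Tween 80 as the control.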

Staphylococcus aureus = test: Antimicrobial activity against Staphylococcus aureus ATCC 25923 assessed as growth inhibition rate at 215.04 mg/l after 72 hr by spectrophotometry; conditions: ATCC 25923, 72 h, read-out: GI
Listeria monocytogenes [3] = test: Antimicrobial activity against Listeria monocytogenes ATCC 19111 assessed as growth inhibition rate at 107.52 mg/l after 72 hr by spectrophotometry; conditions: ATCC 19111, 72 h, read-out: GI
How it was run: (§2)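 L. monocytogenes was grown at 30 °C in tryptic soy broth, subcultured for 18 h, and exposed to pure volatile compounds (>95% purity). Growth was followed by Bioscreen C optical density every 24 h for 72 h against a 10% Tween 80 control.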

Escherichia coli [4] = test: Antimicrobial activity against Escherichia coli O157:H7 ATCC 43894 assessed as growth inhibition rate at 43 mg/l after 72 hr by spectrophotometry; conditions: O157:H7 ATCC 43894, 72 h, read-out: GI
Escherichia coli [5] = test: Antimicrobial activity against Escherichia coli O157:H7 ATCC 43894 assessed as growth inhibition rate at 6.12 mg/l after 72 hr by spectrophotometry; conditions: O157:H7 ATCC 43894, 72 h, read-out: GI
Vibrio parahaemolyticus [6] = test: Antimicrobial activity against Vibrio parahaemolyticus ATCC 33844 assessed as growth inhibition rate at 43 mg/l after 72 hr by spectrophotometry; conditions: ATCC 33844, 72 h, read-out: GI
Escherichia coli [7] = test: Antimicrobial activity against Escherichia coli O157:H7 ATCC 43894 assessed as growth inhibition rate at 107.52 mg/l after 72 hr by spectrophotometry; conditions: O157:H7 ATCC 43894, 72 h, read-out: GI
Bacillus cereus [8] = test: Antimicrobial activity against Bacillus cereus ATCC 11778 assessed as growth inhibition rate at 61.12 mg/l after 72 hr by spectrophotometry; conditions: ATCC 11778, 72 h, read-out: GI; how it was run: as §1
Salmonella typhimurium = test: Antimicrobial activity against Salmonella enterica subsp. enterica serovar Typhimurium ATCC 14028 assessed as growth inhibition rate at 6.12 mg/l after 72 hr by spectrophotometry; conditions: ATCC 14028, 72 h, read-out: GI
Listeria monocytogenes [9] = test: Antimicrobial activity against Listeria monocytogenes ATCC 19111 assessed as growth inhibition rate at 247 mg/l after 72 hr by spectrophotometry; conditions: ATCC 19111, 72 h, read-out: GI; how it was run: as §2

`CCC/C=C/C=O` was tested, and the inhibition of growth at 247 µg/mL (Vibrio parahaemolyticus [1]) was 100%, the inhibition of growth at 247 µg/mL (Bacillus cereus [2]) was 98.8% and the inhibition of growth at 215.04 µg/mL (Staphylococcus aureus) was 100%. It also gave an inhibition of growth at 107.52 µg/mL (Listeria monocytogenes [3]) of 99.4%, an inhibition of growth at 43 µg/mL (Escherichia coli [4]) of 25.5% and an inhibition of growth at 6.12 µg/mL (Escherichia coli [5]) of 7.3%. The inhibition of growth at 43 µg/mL (Vibrio parahaemolyticus [6]) was 100%, the inhibition of growth at 107.52 µg/mL (Escherichia coli [7]) was 89.9% and the inhibition of growth at 61.12 µg/mL (Bacillus cereus [8]) was 98.7%. The inhibition of growth at 6.12 µg/mL (Salmonella typhimurium) was 47.1% and the inhibition of growth at 247 µg/mL (Listeria monocytogenes [9]) was 99.7%.
